Compound activity (PubChem BioAssay)
Rows were chosen to be rich in hits. Some 1.8% of all compounds tested hit in one or more screens of this group.
LYP inh 2 – LYP (human) phosphatase inhibition | recombinant LYP catalytic domain, DiFMUP fluorescence | inhibition, % at 2 µM | 0.21% of 96,000 active | AID 640;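 active means inhibition at 2 µM at or above a set limit, the screen mean plus 3 SD, cut at about 24% in these data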
LYP act – increases human PTPN22 phosphatase activity; recombinant LYP, DiFMUP fluorescence; 0 = plate median, 100 = signal doubled; activation, % at 2 µM; 0.11% of 96,000 active; AID 697;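 active means activation at 2 µM above a set limit, the mean plus 5 SD, cut at about 37% in these data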
Plk1 PBD FP – inhibitors of human Plk1 polo box domain binding; 0.13% of 97,000 active; P53350; Plk1 PBD phosphopeptide binding, fluorescence polarization; AID 693; inhibition, %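 (tested at about 20 µM)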; in the data active means inhibition above about 34%, passing the limit was not always enough
PLK1 kinase inh – blocks human PLK1 kinase activity; AID 619; P53350; 0.53% of 97,000 active; inhibition, % at 10 µM; recombinant PLK1 kinase, TR-FRET peptide phosphorylation;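 active means inhibition of 50% or more in the single-concentration screen; inactive means inhibition below 50%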
HIV Rev-RRE inh – HIV Rev-RRE protein-RNA interaction inhibition; P05866; Rev peptide-RRE RNA binding, FRET; inhibition, % at 8 µM; 0.79% of 97,000 active; AID 704;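 active means inhibition above the screen-wide mean plus 3 SD, cut at about 35% in these data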
Target sequence (P05866 whole entry, looked up): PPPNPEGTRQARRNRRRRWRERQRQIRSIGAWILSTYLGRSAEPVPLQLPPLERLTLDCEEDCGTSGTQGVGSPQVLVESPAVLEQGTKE
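Test system: Cy5-tagged RRE RNA duplex with fluorescein-tagged Rev peptide; Probe or stimulus: labelled Rev peptide; Schedule: 5 min preincubation and 15 min binding, 25 °C; Signal: FRET fluorescence readout; Evaluation: % inhibition from 671/540 nm acceptor-to-donor ratio, scaled between controls; Control set: DMSO and neomycin B.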
EphB4 ephrin blk – EphB4-ephrin-B2 interaction antagonism | P54760 | EphB4 LBD / TNYL-RAW-Alexa532 peptide, fluorescence polarization | inhibition, % at 7 µM | 0.15% of 97,000 active;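 active means inhibition above the screen-wide mean inhibition plus 3 SD, cut at about 15% in these data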
PLK1 inh conf – PLK1 (human) kinase inhibition, confirmed. shares compounds with PLK1 kinase inh. recombinant PLK1 kinase, TR-FRET peptide phosphorylation. AID 744. 20% of 210 active. inhibition, % at 10 µM;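 active means inhibition at or above 50% in each of two repeat confirmation tests; inconclusive means one repeat below 50% inhibition, the other above; inactive means both repeats at or below 50% inhibition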
TR-FRET interf – interferes with the Plk1 assay readout, not true inhibition | shares compounds with PLK1 kinase inh | Plk1 TR-FRET assay interference, compound added post-reaction | inhibition (interference), % at 10 µM | 210 tested, under 10 active | AID 756;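 active means both duplicate runs show 50% or greater inhibition; inconclusive means only one duplicate run shows over 50% inhibition; inactive means both runs show under 50% inhibition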
PBD redox DR – generates H2O2 by redox cycling, flagging false Plk1 PBD hits; shares compounds with Plk1 PBD FP; redox cycling H2O2 generation, DTT, counter-screen; EC50, µM; 120 tested, under 10 active; AID 876; call rule not given here
Of the large screens only hits and unclear results are named; the others gave an inactive call (follow-up assays come after a bar, where shown); [ ] = dose if it differs, or a comment.

Cc1nn(Cc2ccccc2)c(C)c1C(=O)OCC(=O)Nc1ccccc1SCC#N	HIV Rev-RRE inh 61
CC1CCN(S(=O)(=O)c2ccc(NN=C(C#N)C#N)cc2)CC1	LYP inh 2 26
O=c1cccc2n1CC1CC2CN(S(=O)(=O)c2ccccc2)C1 (configuration not stated)	none
CC(C)(C)N1Cc2ccccc2C1=N	none
CCCNC(=O)c1c(N)n(Cc2ccco2)c2nc3ccccc3nc12	none
O=C1NC(=S)N(c2ccc(Cl)cc2)C(=O)/C1=C/N1CCN(C(=O)c2ccco2)CC1	HIV Rev-RRE inh 41
CN(C)c1ccc2c(c1)N=C(c1ccco1)OP2(=S)N1CCOCC1 (configuration not stated)	none
COc1cc(/C=C2\C(=O)NC(=O)N(c3ccccc3)C2=O)cc(OC)c1O	HIV Rev-RRE inh 59
CN1/C(=C\C=C\C2=[N+](C)c3ccc4ccccc4c3C2(C)C)C(C)(C)c2ccccc21	LYP inh 2 33, PLK1 kinase inh 86 | PLK1 inh conf inconclusive | TR-FRET interf inactive
O=c1[nH]c(=O)n(Cc2ccco2)c(O)c1C=NCc1cccs1	none
Cc1ccc(N2C(=O)/C(=C/c3ccc(CN(CCC#N)S(C)(=O)=O)o3)C(=O)NC2=S)cc1C	none
O=C1OCCC1NC1=NCCC1 (configuration not stated)	none
O=C(c1ccco1)c1cn(Cc2ccc(Cl)cc2)c2ccccc12	none
CNC(C(=O)c1ccccc1)C(OC(C)C)c1ccc(Cl)cc1 (configuration not stated)	none
CN1C(=O)/C(=C\c2ccc(N3CCCCC3)o2)C(=O)NC1=S	HIV Rev-RRE inh 128[fluorescence artefact?]
CCOC(=O)c1ccc(N2C(=O)CC(N3CCC(C#N)(c4ccccc4)CC3)C2=O)cc1 (configuration not stated)	none
CC(C)N1C(=O)CC2(CC[N+](C)(CCOC(=O)C(O)(c3ccccc3)c3ccccc3)CC2)C1=O (configuration not stated)	none
C=CCN1C(=O)C2(C(C(=O)OCC)=C(N)Oc3ccccc32)c2c1c1ccccc1oc2=O (configuration not stated)	none
CN1C(=O)/C(=C/c2ccc(N3CCCCCC3)o2)C(=O)NC1=S	HIV Rev-RRE inh 126[fluorescence artefact?]
CCN(CC)c1ccc(N=Cc2c(O)n(-c3cc(OC)ccc3OC)c(=O)[nH]c2=O)cc1	HIV Rev-RRE inh 64
Cc1cc(OCC(=O)O)c2c3c(c(=O)oc2c1)CCCC3	none
C=Cn1ccnc1P(=S)(c1ccn(C)c1)c1nccn1C=C	none
O=C1NC(=O)C(=Cc2cn(CCOc3ccc4c(c3)OCO4)c3ccccc23)C(=O)N1	LYP inh 2 26, HIV Rev-RRE inh 44
C/C(=C\c1ccc(N(C)C)cc1)[N+](=O)[O-]	HIV Rev-RRE inh 73
O=C1C(=O)c2ccccc2-c2ccccc21	Plk1 PBD FP 95 | PBD redox DR inactive
COc1ccc(P2(=O)Nc3ccccc3N2)cc1	HIV Rev-RRE inh 61
Cc1cc(OC(=O)c2ccco2)c2c3c(c(=O)oc2c1)CCCC3	EphB4 ephrin blk 15
COc1ccc(-n2c(=O)[nH]c3ccccc3c2=O)cc1	none
COc1ccc(Cn2c(N)c(C(=O)NCc3ccco3)c3nc4ccccc4nc32)cc1OC	PLK1 kinase inh 72 | PLK1 inh conf 71 | TR-FRET interf inactive
N#Cc1c(/N=C/c2c(O)n(Cc3ccco3)c(=O)[nH]c2=O)sc2c1CCCC2	HIV Rev-RRE inh 40
CCCC1COC(Cn2cncn2)(c2ccc(Cl)cc2Cl)O1 (configuration not stated)	LYP inh 2 62
Cc1sc2c(c1C)C(c1ccc(C(C)(C)C)cc1)=NCC(=O)N2CC(=O)Nc1nccs1	none
Cc1ccc(-n2c(O)c(C=NC3CCCCC3N)c(=O)[nH]c2=O)cc1C (configuration not stated)	none
